Results on seven molecules are retold here after ChEMBL document CHEMBL1127051, “Vanilloids. 1. Analogs of capsaicin with antinociceptive and antiinflammatory activity” (J Med Chem, 1993).

As a reminder, the Inhibition is how much of the control response was suppressed.

For data set [1], the system named is Rattus norvegicus. The data set can be described thus: Percentage analgesia by rat hot plate test after oral administration at 300 mg/kg. Format: functional. The method, boiled down: (§1)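 Rats fasted 18 h, prescreened on a 55 ± 0.5 °C hot plate (latency <12 s, else lowest <30 s) to set the 0 h value. Groups of 8 dosed orally in sesame oil (1 mL/200 g); latency read at 1.5, 3, 5 h (24 h if persisting). %analgesia = [(LT(t) − LT(0))/(60 − LT(0))]×100, taken at the time of maximal latency.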
A general note: In hot-plate and tail-flick tests a longer latency is read as antinociception.

Data set [2] deals with Mus musculus. Description: Percentage inhibition in mouse by using Croton oil-inflamed mouse ear test (topical dosing). The class given is functional. Details: concentration or dose not given beside the values. The gist of the method: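 Male Cox ICR mice (25–35 g), 10 per group. Left ear given 25 μL of 1% compound in ethanol, repeated ~17 h later; 1 h after that, both ears given 25 μL 2% croton oil. After 4 h, 5 mm ear punches weighed. % inhibition = [(C − T1)/C]×100, using left-minus-right weight differences versus vehicle controls.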

For data set [3], the system named is Mus musculus. The data set can be described thus: Latency time measured by mouse hot plate test after subcutaneous administration at 200 mg/kg. The class given is functional. Also noted: unit: s. The method, boiled down: (§2)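 Male CF-1 mice, 8 per group, given test agent sc in 0.2 mL ethanol/Tween-80/saline (10/10/80); dose 0.68 mmol (200 mg/kg for capsaicin). Placed on copper surface held at 55 ± 0.5 °C. Paw-response latency (s) reported as group mean ± SD; pretest latency ~5 s.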

Data set [4] in a line: Acute toxicity after intraperitoneal dose at 33 mg/kg in mice. Format: organism-based. Also noted: dose 33 mg/kg, route intraperitoneal. The conditions noted are these: mouse, in vivo, ip, read-out: Lethality. The method, boiled down: (§3)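 Single intraperitoneal dose at the listed mg/kg; acute toxicity scored as % lethality = number of deaths / number of animals dosed, 7–10 animals per group.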

Data set [5] is described as follows: Acute toxicity after intraperitoneal dose at 100 mg/kg in mice. Format: organism-based. Also noted: dose 100 mg/kg, route intraperitoneal. The conditions noted are these: mouse, in vivo, ip, read-out: Lethality. The gist of the method: as §3
The species entered for data set [6] is Mus musculus. The data set can be described thus: Ratio of the number of responders to the number of animals tested; 5/8. Format: functional.
Data set [7] is described as follows: Acute toxicity after intraperitoneal dose at 4 mg/kg in mice. Format: organism-based. Details: dose 4 mg/kg, route intraperitoneal. The conditions noted are these: mouse, in vivo, ip, read-out: Lethality. The method, boiled down:
as §3

For data set [8], the system named is Rattus norvegicus. The data set can be described thus: Percentage analgesia by using rat hot plate test after oral administration at 300 mg/kg. The class given is functional. The method, boiled down:
as §1

The subject of data set [9] is Mus musculus. Description: Latency time measured by mouse hot plate test after subcutaneous administration at 200 mg/kg in experiment 1. Format: functional. The method, boiled down:
as §2

Data set [10] deals with Mus musculus. Description: Latency time measured by mouse hot plate test after subcutaneous at 200 mg/kg in experiment 2. The class given is functional. The method, boiled down:
as §2

The test system of data set [11] is Mus musculus. The data set can be described thus: Latency time measured by mouse hot plate test after subcutaneous administration at 200 mg/kg in experiment 3. Format: functional. The method, boiled down: as §2
Data set [12] can be described thus: Acute toxicity after intraperitoneal dose at 50 mg/kg in mice. The following applies: mouse, in vivo, ip, read-out: Lethality. Details: dose 50 mg/kg, route intraperitoneal. Format: organism-based. The gist of the method:
as §3

For data set [13], the species on record is Mus musculus. Description: Ratio of the number of responders to the number of animals tested; 5/5. Format: functional.
The species entered for data set [14] is Mus musculus. Description: Ratio of the number of responders to the number of animals tested; 7/8. The class given is functional.
Data set [15] can be described thus: Acute toxicity after intraperitoneal dose at 400 mg/kg in mice. Also noted: dose 400 mg/kg, route intraperitoneal. The following applies: mouse, in vivo, ip, read-out: Lethality. Format: organism-based. The method, boiled down:
as §3

Data set [16] is described as follows: Acute toxicity after intraperitoneal dose at 8 mg/kg in mice. The class given is organism-based. Details: dose 8 mg/kg, route intraperitoneal. The following applies: mouse, in vivo, ip, read-out: Lethality. The gist of the method: as §3
The species named for data set [17] is Mus musculus. Description: Ratio of the number of responders to the number of animals tested; 8/8. The class given is functional.
Data set [18] is filed under the species Mus musculus. Description: Ratio of the number of responders to the number of animals tested; 6/7. Format: functional. The method, boiled down: (§4)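 Male CF-1 mice, 8 per group, dosed sc in 0.2 mL ethanol/Tween-80/saline (10/10/80). Latency read on a copper hot plate held at 55 ± 0.5 °C, with a pretest latency of about 5 s; reported as mean latency (s) ± SD. A responder is an animal whose latency exceeds the vehicle-control mean plus 2 SD; response = responders/animals tested.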

Data set [19] has as its system Mus musculus. Description: Latency time measured by mouse hot plate test after subcutaneous administration at 40 mg/kg. The class given is functional. The gist of the method:
as §4

`C=CCCCCCCCCC(=O)NCc1ccc(O)c(OC)c1` registered an Analgesia in the data set on Rattus norvegicus [1] of 8%. In the data set on Mus musculus [2], this molecule showed an Inhibition of 65.7%. For the same molecule, the Latency in the data set on Mus musculus [3] was 55.5. Further, the mortality in data set [4] was found to be 50%.

In the data set with Rattus norvegicus [1], `C=CCCCCCCCCNC(=O)Cc1ccc(O)c(OC)c1` yielded an Analgesia of 29%. In the data set with Mus musculus [2], this molecule gave an Inhibition of 98.9%. In the data set with Mus musculus [3], the Latency is listed as 32.4. Besides, the mortality in data set [5] was determined as 90%. In addition, the Response in the data set listed under Mus musculus [6] was 5.

With `CCCCCCCCNC(=O)Cc1ccc(O)c(OC)c1`, the mortality in [7] came out at 50%. The molecule also came in with an Analgesia in the data set with Rattus norvegicus [8] of 7%. The molecule further came in with an Inhibition in the data set with Mus musculus [2] of 89.1%. Further, the Latency in the data set with Mus musculus [9] is listed as 58.7; in the data set with Mus musculus [10], more than 60; with Mus musculus [11] it was 32.3.

Consider `CCCCCCCCCC(=O)NCc1ccc(O)c(OC)c1`, for which the Inhibition in the data set with Mus musculus [2] is 71.4%. In the data set on Mus musculus [3], this molecule gave a Latency of more than 43. In addition, in data set [12], the mortality came out at 80%. Further, in the data set listed under Mus musculus [13], the Response is 5.

With `CCCCCCC/C=C\CCCCCCCCC(=O)NCc1ccc(O)c(OC)c1`, in the data set on Rattus norvegicus [1], the Analgesia was determined as 69%. In the data set with Mus musculus [2], the Inhibition came out at 81.7%. This molecule also registered a Latency in the data set with Mus musculus [3] of more than 38.5. In addition, the Response in the data set listed under Mus musculus [14] worked out at 7. Moreover, the mortality in data set [15] is 30%.

On to `CCCCCCCCC(=O)NCc1ccc(O)c(OC)c1` [NONIVAMIDE], for which the Analgesia with Rattus norvegicus [1] was found to be 17%. Further, the Inhibition in the data set with Mus musculus [2] is listed as 72.3%. This molecule also registered a Latency with Mus musculus [3] of more than 31.2. Further, the mortality in data set [16] turned out to be 50%. For the same molecule, the Response in the data set listed under Mus musculus [17] is reported as 8.

In the data set on Rattus norvegicus [1], `COc1cc(CNC(=O)CCCC/C=C\C(C)C)ccc1O` [ZUCAPSAICIN] came in with an Analgesia of 0%. Besides, the Inhibition in the data set on Mus musculus [2] was 79.5%. Further, the Response in the data set listed under Mus musculus [18] is given as 6. In the data set on Mus musculus [19], this molecule returned a Latency of more than 39.9.
